Measured values taken from ChEMBL document CHEMBL3616442, “Unconventional Knoevenagel-type indoles: Synthesis and cell-based studies for the identification of pro-apoptotic agents” (Eur J Med Chem, 2015).

Tests used:
SK-MEL-5 = experiment: Growth inhibition of human SK-MEL-5 cells after 48 hrs by sulforhodamine B assay; type: functional; conditions: SK-MEL-5, 48 h
UACC-62 = experiment: Growth inhibition of human UACC62 cells after 48 hrs by sulforhodamine B assay; type: functional; conditions: UACC-62, 48 h
SNB-75 = experiment: Growth inhibition of human SNB75 cells after 48 hrs by sulforhodamine B assay; type: functional; conditions: SNB-75, 48 h
OVCAR-5 = experiment: Growth inhibition of human OVCAR5 cells after 48 hrs by sulforhodamine B assay; type: functional; conditions: OVCAR-5, 48 h
SK-MEL-2 = experiment: Growth inhibition of human SK-MEL-2 cells after 48 hrs by sulforhodamine B assay; type: functional; conditions: SK-MEL-2, 48 h
HCT-116 = experiment: Growth inhibition of human HCT116 cells after 48 hrs by sulforhodamine B assay; type: functional; conditions: HCT-116, 48 h
Method in brief: (§1)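 NCI 60-cell-line screen. Compounds tested at five 10-fold dilutions from 10^-4 to 10^-8 M. Cells exposed for the last 48 h of a 72 h incubation, growth estimated by sulforhodamine B protein assay. GI50 is the concentration giving 50% growth inhibition. Values beyond the tested range are expressed as greater or lesser than the extreme concentration.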

OVCAR-4 = experiment: Growth inhibition of human OVCAR4 cells after 48 hrs by sulforhodamine B assay; type: functional; conditions: OVCAR-4, 48 h; method in brief: as §1
NCI-H226 = experiment: Growth inhibition of human NCI-H226 cells after 48 hrs by sulforhodamine B assay; type: functional; conditions: NCI-H226, 48 h; method in brief: as §1
A549 = experiment: Growth inhibition of human A549 cells after 48 hrs by sulforhodamine B assay; type: functional; conditions: A549, 48 h; method in brief: as §1
[1] = Growth inhibition of human BT549 cells after 48 hrs by sulforhodamine B assay; type: functional; conditions: BT-549, 48 h; method in brief: as §1
[2] = Growth inhibition of human HCC2998 cells after 48 hrs by sulforhodamine B assay; type: functional; conditions: HCC 2998, 48 h; method in brief: as §1
[3] = Growth inhibition of human NCI-ADR-RES cells after 48 hrs by sulforhodamine B assay; type: functional; method in brief: as §1
ACHN = experiment: Growth inhibition of human ACHN cells after 48 hrs by sulforhodamine B assay; type: functional; method in brief: as §1
HT-29 = experiment: Growth inhibition of human HT-29 cells after 48 hrs by sulforhodamine B assay; type: functional; conditions: HT-29, 48 h; method in brief: as §1
TK-10 = experiment: Growth inhibition of human TK10 cells after 48 hrs by sulforhodamine B assay; type: functional; conditions: TK-10, 48 h
Malme-3M = experiment: Growth inhibition of human MALME-3M cells after 48 hrs by sulforhodamine B assay; type: functional; method in brief: as §1
KM12 = experiment: Growth inhibition of human KM12 cells after 48 hrs by sulforhodamine B assay; type: functional; conditions: KM12, 48 h; method in brief: as §1
SW-620 = experiment: Growth inhibition of human SW620 cells after 48 hrs by sulforhodamine B assay; type: functional; conditions: SW-620, 48 h
[4] = Growth inhibition of human LOXIMVI cells after 48 hrs by sulforhodamine B assay; type: functional; conditions: LOX IMVI; method in brief: as §1
U-251 = experiment: Growth inhibition of human U251 cells after 48 hrs by sulforhodamine B assay; type: functional; conditions: U-251, 48 h
SNB-19 = experiment: Growth inhibition of human SNB19 cells after 48 hrs by sulforhodamine B assay; type: functional; conditions: SNB-19, 48 h
MDA-MB-468 = experiment: Growth inhibition of human MDA-MB-468 cells after 48 hrs by sulforhodamine B assay; type: functional; conditions: MDA-MB-468, 48 h; method in brief: as §1
SK-MEL-28 = experiment: Growth inhibition of human SK-MEL-28 cells after 48 hrs by sulforhodamine B assay; type: functional; conditions: SK-MEL-28, 48 h
K562 = experiment: Growth inhibition of human K562 cells after 48 hrs by sulforhodamine B assay; type: functional; conditions: K562, 48 h; method in brief: as §1
NCI-H23 = experiment: Growth inhibition of human NCI-H23 cells after 48 hrs by sulforhodamine B assay; type: functional; conditions: NCI-H23, 48 h; method in brief: as §1
HL-60(TB) = experiment: Growth inhibition of human HL-60(TB) cells after 48 hrs by sulforhodamine B assay; type: functional; conditions: HL-60, 48 h
Method in brief: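 NCI 60-cell-line screen, HL-60(TB) included. Compound given at five 10-fold dilutions from 10^-4 to 10^-8 M. Cells exposed for the last 48 h of a 72 h incubation. Growth or viability estimated by sulforhodamine B protein assay. GI50 is the concentration giving 50% growth inhibition. Values outside the tested range are reported as greater or less than the highest or lowest concentration.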

DU-145 = experiment: Growth inhibition of human DU145 cells after 48 hrs by sulforhodamine B assay; type: functional; conditions: DU-145, 48 h; method in brief: as §1
MCF7 = experiment: Growth inhibition of human MCF7 cells after 48 hrs by sulforhodamine B assay; type: functional; conditions: MCF7, 48 h; method in brief: as §1
NCI-H460 = experiment: Growth inhibition of human NCI-H460 cells after 48 hrs by sulforhodamine B assay; type: functional; conditions: NCI-H460, 48 h; method in brief: as §1
[5] = Growth inhibition of human Hs 578T cells after 48 hrs by sulforhodamine B assay; type: functional; method in brief: as §1
OVCAR-8 = experiment: Growth inhibition of human OVCAR8 cells after 48 hrs by sulforhodamine B assay; type: functional; conditions: OVCAR-8, 48 h
OVCAR-3 = experiment: Growth inhibition of human OVCAR3 cells after 48 hrs by sulforhodamine B assay; type: functional; conditions: OVCAR-3, 48 h; method in brief: as §1
A498 = experiment: Growth inhibition of human A498 cells after 48 hrs by sulforhodamine B assay; type: functional; conditions: A498, 48 h; method in brief: as §1
HCT-15 = experiment: Growth inhibition of human HCT15 cells after 48 hrs by sulforhodamine B assay; type: functional; conditions: HCT-15, 48 h; method in brief: as §1
NCI-H322M = experiment: Growth inhibition of human NCI-H322M cells after 48 hrs by sulforhodamine B assay; type: functional; method in brief: as §1
UACC-257 = experiment: Growth inhibition of human UACC257 cells after 48 hrs by sulforhodamine B assay; type: functional; conditions: UACC-257, 48 h
[6] = Growth inhibition of human HOP92 cells after 48 hrs by sulforhodamine B assay; type: functional; conditions: HOP-92, 48 h; method in brief: as §1
[7] = Growth inhibition of human SF539 cells after 48 hrs by sulforhodamine B assay; type: functional; conditions: SF-539, 48 h
MT4 = experiment: Antiproliferative activity against human MT4 cells after 96 hrs by MTT assay; type: functional, cell-based; conditions: MT4, 96 h
Method in brief: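 Exponentially growing MT-4 cells (CD4+ human T-cells carrying integrated HTLV-1 genome), seeded at 1×10^5 cells/mL in RPMI-1640 with 10% FCS and antibiotics. Serial dilutions of compound (DMSO stock 100 mM, diluted in medium), 37 °C, 5% CO₂, 96 h. Viability read by MTT. 50% inhibition versus untreated controls by linear regression. Mean ± SD of three independent determinations.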

UO-31 = experiment: Growth inhibition of human UO31 cells after 48 hrs by sulforhodamine B assay; type: functional; conditions: UO-31, 48 h
[8] = Growth inhibition of human EKVX cells after 48 hrs by sulforhodamine B assay; type: functional; method in brief: as §1
[9] = Growth inhibition of human MOLT4 cells after 48 hrs by sulforhodamine B assay; type: functional; conditions: MOLT-4, 48 h; method in brief: as §1

## COc1ccc2[nH]c(-c3ccccc3)c(/C=C(\C#N)S(=O)(=O)c3ccccc3)c2c1
SK-MEL-5
  GI50: 3.1 µM
UACC-62
  GI50: 3.8 µM
SNB-75
  GI50: 5.9 µM
OVCAR-5
  GI50: 37.3 µM
SK-MEL-2
  GI50: 3.7 µM
HCT-116
  GI50: 3.7 µM
OVCAR-4
  GI50: 8.3 µM
NCI-H226
  GI50: 9.4 µM
A549
  GI50: 6 µM
[1]
  GI50: 11.6 µM
[2]
  GI50: 18.7 µM
[3]
  GI50: 3.8 µM
ACHN
  GI50: 12.9 µM
HT-29
  GI50: 3.5 µM
TK-10
  GI50: 17.5 µM
Malme-3M
  GI50: 19.4 µM
KM12
  GI50: 3 µM
SW-620
  GI50: 4 µM
[4]
  GI50: 7.4 µM
U-251
  GI50: 4.6 µM
SNB-19
  GI50: 13.5 µM
MDA-MB-468
  GI50: 4.2 µM
SK-MEL-28
  GI50: 6.1 µM
K562
  GI50: 1.4 µM
NCI-H23
  GI50: 8 µM
HL-60(TB)
  GI50: 2.4 µM
DU-145
  GI50: 10.1 µM
MCF7
  GI50: 3.9 µM
NCI-H460
  GI50: 4.6 µM
[5]
  GI50: 7.6 µM
OVCAR-8
  GI50: 7.8 µM
OVCAR-3
  GI50: 5 µM
A498
  GI50: 9.3 µM
HCT-15
  GI50: 4 µM
NCI-H322M
  GI50: 30.1 µM
UACC-257
  GI50: 4.9 µM
[6]
  GI50: 6.1 µM
[7]
  GI50: 5.5 µM
MT4
  EC50: 1.3 µM
UO-31
  GI50: 4 µM
[8]
  GI50: 6.9 µM
[9]
  GI50: 4.7 µM
